Sampled rows, rich in hits. Any-hit rate of the full collection: about 3.1%.
Hsp70 act = switches on Hsp70 transcription | activation, % at 10 µM | AID 1203 | HeLa Hsp70 promoter luciferase reporter, luminescence; scaled: vehicle 0, proteasome-inhibitor control 100% | actives 0.04% (n = 200,000);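 active = activation above the mean across all tested compounds plus 3 SD, cutoff set per campaign, cut at about 5.5% in these data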
TbHK1 inh = blocks Trypanosoma brucei hexokinase 1 activity | inhibition, % at 10 µM | actives 0.11% (n = 220,000) | recombinant TbHK1, G6PDH-coupled NADH A340;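 active = inhibition of 50% or more in the single-dose primary screen; inactive = inhibition below 50%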
HSP90 inh = inhibitors of HSP90 luciferase refolding in rabbit reticulocyte lysate; luciferase refolding luminescence, 3 h; inhibition, % at 5.6 µM; actives 0.91% (n = 290,000);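 active = inhibition above the screen-wide mean plus 3 SD, computed separately per campaign, cut at about 16% in these data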;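 also: inhibitors lower the luminescence because luciferase stays unfolded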
HSF1 activator = increases HSF-1 driven luciferase reporter signal; NIH3T3-HGL HSF-1 luciferase reporter, MG132, 8 h; 100% = twice DMSO control signal; activation, % at 9 µM; actives 1.7% (n = 300,000);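 active = mean replicate activation of at least 50% with a set share of replicates each reaching 50%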
HKDC1 inhibitor = HKDC1 (human) hexokinase inhibition; Q2TB90; recombinant HKDC1, G6PDH/diaphorase resazurin coupled fluorescence; inhibition, % at 20 µM; actives 0.16% (n = 340,000); AID 493160;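 active = inhibition above about 35% when tested at 20 µM, limit read from the data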
Target sequence (Q2TB90 whole entry, looked up): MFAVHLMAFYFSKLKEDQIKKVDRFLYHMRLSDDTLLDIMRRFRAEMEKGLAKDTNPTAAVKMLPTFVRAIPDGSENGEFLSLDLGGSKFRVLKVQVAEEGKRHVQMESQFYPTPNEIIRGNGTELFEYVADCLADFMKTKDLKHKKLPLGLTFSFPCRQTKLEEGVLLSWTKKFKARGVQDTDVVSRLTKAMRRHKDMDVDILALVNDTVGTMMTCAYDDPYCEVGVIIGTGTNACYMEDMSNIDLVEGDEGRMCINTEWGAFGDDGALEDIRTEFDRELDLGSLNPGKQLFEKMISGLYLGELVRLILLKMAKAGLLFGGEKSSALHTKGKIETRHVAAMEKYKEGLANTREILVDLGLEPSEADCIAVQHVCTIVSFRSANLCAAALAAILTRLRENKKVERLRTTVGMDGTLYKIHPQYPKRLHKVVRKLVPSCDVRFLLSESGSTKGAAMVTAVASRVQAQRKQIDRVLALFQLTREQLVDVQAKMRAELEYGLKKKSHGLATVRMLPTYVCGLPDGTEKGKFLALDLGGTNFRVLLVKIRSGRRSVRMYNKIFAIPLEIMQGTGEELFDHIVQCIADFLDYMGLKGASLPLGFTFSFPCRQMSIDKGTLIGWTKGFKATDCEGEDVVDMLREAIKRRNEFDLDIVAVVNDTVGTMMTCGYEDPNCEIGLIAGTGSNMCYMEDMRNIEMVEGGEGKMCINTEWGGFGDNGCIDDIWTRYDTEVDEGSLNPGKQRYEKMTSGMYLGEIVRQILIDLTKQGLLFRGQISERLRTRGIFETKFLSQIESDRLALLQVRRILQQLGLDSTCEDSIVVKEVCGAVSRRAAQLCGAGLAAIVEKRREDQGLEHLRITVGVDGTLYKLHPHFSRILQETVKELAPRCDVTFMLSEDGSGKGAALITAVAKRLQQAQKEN
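Assay system: recombinant HKDC1 hexokinase; detection: coupled resazurin fluorescence, excitation 525 nm, emission 613 nm; benchmarks: DMSO-plus-enzyme-mix negative control, buffer-substituted positive control; compound dosing: single 20 µM dose; schedule: 90 min at room temperature in dark; also added: glucose plus 1 mM ATP as hexokinase substrates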
HSF1 inhib = HSF1 inhibition. NIH3T3-HGL HSE-luciferase, MG132-induced, luminescence 8 h; hits give low values. activity change, negative = inhibition, % at 7.5 µM (by protocol). actives 0.77% (n = 300,000). AID 2098;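 active = more than half of replicate wells show activity change below -50%, luminescence cut by over half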;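 also: luciferase reports HSF-1 transcriptional activity via heat shock element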
Large screens that a line does not name were inactive.

Cc1ccc(/C=C/C(=O)c2ccc(C)cc2)cc1	none
O=C(NC(=S)Nc1ccc2c(c1)OCO2)c1ccccc1	HSF1 activator 57.2
CCOc1ccc(N(CC(=O)N2CCOCC2)S(=O)(=O)c2ccc(Cl)cc2)cc1	none (no result: Hsp70 act, TbHK1 inh)
O=C(NCCOc1ccccc1)c1cncc(Br)c1	none
Cc1ccc(S(=O)(=O)N2[C@@H](c3ccc(C(C)C)cc3)C(C(=O)O)=C[C@H]2C(C)(C)C)cc1	none (no result: Hsp70 act, TbHK1 inh, HSP90 inh, HSF1 activator, HSF1 inhib)
COc1ccccc1CN=C1Nc2ccccc2CS1	HSF1 activator 123
COc1cc(OC)c(OC)cc1/C=C1\CCC/C(=C\c2cc(OC)c(OC)cc2OC)C1=O	none (no result: Hsp70 act, TbHK1 inh)
CC(OC(=O)CN1C(=O)NC(C)(C)C1=O)C(=O)c1ccccc1 (centres undefined)	none
CSc1cccc(NC(=O)/C=C/c2ccccc2)c1	HSF1 activator 74
ClC(Cl)c1nnc(-c2ccccc2)c(-c2c[nH]c3ccccc23)n1	HSF1 activator 57
Clc1cc2nc(-c3cccnc3Cl)[nH]c2cc1Cl	HSF1 activator 55 (no result: Hsp70 act, TbHK1 inh)
O=S(=O)(NC(=NC1CCCCC1)c1ccccc1F)c1ccccc1	none (no result: Hsp70 act, TbHK1 inh)
CCC(=O)Nc1cccc(-c2ccc(N3CCN(C)CC3)nn2)c1	none (no result: Hsp70 act, TbHK1 inh)
COc1ccc(CC(=O)Nc2ccc(-c3cn4ccccc4n3)cc2)cc1	HSF1 activator 183.8
COc1ccccc1NC(=O)c1ccc(N2CC3CC(C2)c2cccc(=O)n2C3)c(NC(=O)c2ccncc2)c1 (centres undefined)	HSF1 inhib -57 (no result: Hsp70 act, TbHK1 inh)
O=c1c2sc3nc(N4CCOCC4)c4c(c3c2ncn1C(c1ccccc1)c1ccccc1)CCCC4	none (no result: Hsp70 act, TbHK1 inh, HSP90 inh, HSF1 activator, HSF1 inhib)
CCOC(=O)Cn1c(=O)oc2cc(S(=O)(=O)N3CCN(C(=O)c4ccco4)CC3)ccc21	HSF1 activator 71.3
CCCCCCn1cnc2c(oc3nc4c(cc32)CCCC4)c1=O	none
Cc1ccc(/C=N/Nc2ccc(C(=O)O)cc2)s1	HSP90 inh 78.9, HSF1 inhib -75.7
CC(=O)Nc1nc2cc3c(cc2s1)OCO3	none
CC(=O)N/C(=C\c1ccccc1)C(=O)OCC(=O)N(CC(C)C)c1c(N)n(Cc2ccccc2)c(=O)[nH]c1=O	none (no result: Hsp70 act, TbHK1 inh, HSP90 inh)
O=C(CC1Sc2ccccc2NC1=O)c1ccc(Br)cc1 (centres undefined)	HSF1 activator 70.5
Cc1ccc2c(c1)C(=C(C#N)C#N)CCN2	none (no result: Hsp70 act, TbHK1 inh, HSP90 inh, HSF1 activator, HSF1 inhib)
O=[N+]([O-])c1cc(/C=N/NC(=S)Nc2ccccc2Cl)ccc1Cl	none (no result: HSF1 activator, HSF1 inhib)
Clc1ccccc1-c1nc(-c2ccncc2)no1	none (no result: Hsp70 act)
C=CCN1c2ccccc2[C@]23C[C@@H](C(=O)OC)N(C(=O)CC(C)C)C2=NC(C(=O)OC)=C(C(=O)OC)[C@H]13	none (no result: Hsp70 act, HSP90 inh)
c1ccc(-c2nccc3ccccc23)cc1	none (no result: Hsp70 act, TbHK1 inh, HSP90 inh)
N/C(=N\OC(=O)C(c1ccccc1)c1ccccc1)c1ccccn1	HSF1 activator 72.6
O=C(CNC(=O)c1ccc(Cl)cc1Cl)OCc1cn2cc(Br)ccc2n1	none (no result: Hsp70 act, TbHK1 inh, HSP90 inh, HSF1 activator, HSF1 inhib)
COc1ccc(C=C2C(=O)c3ccccc3C2=O)cc1O	none
CCOC(=O)c1sc(NC(=O)CSc2nncs2)c(C(=O)OCC)c1C	HSF1 activator 56
CC(C)NC(=O)Cc1ccc(Br)cc1	none
C(=N\Nc1nc2ccccc2s1)/c1ccccn1	HSP90 inh 85.6, HSF1 inhib -86.7 (no result: Hsp70 act)
CCn1c(C)c(C(=O)O)c2cc(OC)c3ccccc3c21	none (no result: Hsp70 act, TbHK1 inh)
O=c1c2ccccc2nnn1CSc1ccc2ccccc2n1	HSF1 activator inconclusive
CC(NC(=O)c1cc(-c2ccccc2)nc2ccccc12)C1CCCO1 (centres undefined)	HSF1 activator 52 (no result: HKDC1 inhibitor)
CCCCn1cnc2c(oc3nc4c(cc32)CCCC4)c1=O	HSF1 activator 53.4 (no result: Hsp70 act)
Cc1ccc(O)c(N=Nc2ccc(S(=O)(=O)N3CCCC3)cc2)c1	none (no result: Hsp70 act)
Cc1ccc(C(=O)Nc2nc(C)c(C(=O)Nc3ccc4c(c3)CCC4)s2)cc1	none
CCN(CC)S(=O)(=O)c1cccc(NC(=O)CCNC(=O)NC23CC4CC(CC(C4)C2)C3)c1	HSF1 inhib -65.7 (no result: Hsp70 act, TbHK1 inh, HSP90 inh)
COc1ccc(OCC(O)CN2CCN(Cc3ccc4c(c3)OCO4)CC2)cc1 (centres undefined)	none
CCCC(=O)Nc1cc(-c2nn(C)c(=O)c3ccccc23)ccc1OC	HSF1 activator 59.5
C=CCNc1ncnc2c1[nH]c1ccc(C)cc12	HSF1 activator 62.0
NS(=O)(=O)c1ccc(CCNC(=O)c2cc(-c3ccc(Br)cc3)nc3ccccc23)cc1	none
COc1ccc(NC(=O)C2C3C=CC(O3)C2C(=O)O)cc1 (centres undefined)	none (no result: Hsp70 act, TbHK1 inh)
COc1ccccc1CCC(=O)OCC(=O)Nc1cc(C)nn1-c1ccccc1	none (no result: Hsp70 act, TbHK1 inh, HSP90 inh)
O=C(NCc1ccco1)c1cc(-c2cccs2)on1	HSF1 activator 72
CCOCCCNC(=S)N1CCN(CC)CC1	none
O=C(N/N=C/c1sc(N2CCOCC2)nc1-c1ccccc1)c1ccccc1F	none (no result: Hsp70 act)
COc1cccc(NC(=O)N2CCCC2C(=O)NC(C)C)c1 (centres undefined)	HSF1 inhib -62.6
CCN(CC)c1ccc(/C=C(/C#N)c2nc3ccccc3[nH]2)c(OC(C)C)c1	HSP90 inh 16
CCN(CC)C(=O)Cn1nc(-c2ccncc2)nc1SCC(=O)Nc1ccc(OC)cc1	HSF1 activator 58.1 (no result: Hsp70 act, TbHK1 inh)
COc1ccc(NC(=S)N2CCc3ccccc3C2)cc1	HSF1 activator 60.9
COc1ccccc1-c1cc(C(F)(F)F)nc(S(=O)(=O)CCCC(=O)N2CCCCC2C)n1 (centres undefined)	HSF1 activator 78.8
N#Cc1ccc(OCC(=O)NCC(c2cccs2)N2CCOCC2)cc1 (centres undefined)	none (no result: Hsp70 act, TbHK1 inh)
COc1cc(C2C(C(=O)c3cc4ccccc4o3)=C(O)C(=O)N2c2cc(C)on2)cc(OC)c1OC (centres undefined)	HSF1 activator 57.1 (no result: Hsp70 act, TbHK1 inh)
CN(Cc1nnc(-c2ccc(F)cc2)o1)c1ccccc1	HSF1 activator 59.7 (no result: Hsp70 act, TbHK1 inh)
Clc1ccc(-c2cn3c(n2)SCC3)cc1	HSF1 activator 58
CC(Sc1nnc2ccccn12)C(N)=O (centres undefined)	HSF1 activator 76.3
CCOc1nc(Nc2ccc(OC)cc2OC)nc(OCC)n1	none (no result: Hsp70 act, TbHK1 inh)
CCCc1ccc(-c2cc(C(=O)NCCc3ccc(S(N)(=O)=O)cc3)c3ccccc3n2)cc1	HSF1 activator 85
Cc1cc2[nH]c(=O)c3ccccc3n2n1	HSF1 activator 54
CSc1nnc(NC(=O)c2ccc(S(=O)(=O)N3CCOCC3)cc2)s1	none (no result: Hsp70 act, TbHK1 inh)

Bioassay records deposited in PubChem BioAssay by several laboratories.
